Screening data deposited in PubChem BioAssay by The Scripps Research Institute Molecular Screening Center.
CHRM4 PAM: CHRM4 positive allosteric modulation; activation, % at 3 µM; AID 624126; CHO-K1 hM4/Gqi5, Fluo-8 calcium fluorescence, ACh EC20; 0% = ACh EC20, 100% = maximal ACh; 360,000 tested, 0.4% active;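 active = activation above its plate's cutoff, the mean activation of sample wells plus 3 SD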
TAAR1 antagonist: human TAAR1 antagonism; CHO RD-HGA16 TAAR1, Fluo-8 calcium fluorescence, antagonist; 360,000 tested, 1.5% active; Q96RJ0; inhibition, % at 3 µM;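 active = inhibition above a per-plate cutoff, the mean inhibition of test compounds on that plate plus 3 SD, cut at about 49% in these data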
Target sequence (Q96RJ0 whole entry, looked up): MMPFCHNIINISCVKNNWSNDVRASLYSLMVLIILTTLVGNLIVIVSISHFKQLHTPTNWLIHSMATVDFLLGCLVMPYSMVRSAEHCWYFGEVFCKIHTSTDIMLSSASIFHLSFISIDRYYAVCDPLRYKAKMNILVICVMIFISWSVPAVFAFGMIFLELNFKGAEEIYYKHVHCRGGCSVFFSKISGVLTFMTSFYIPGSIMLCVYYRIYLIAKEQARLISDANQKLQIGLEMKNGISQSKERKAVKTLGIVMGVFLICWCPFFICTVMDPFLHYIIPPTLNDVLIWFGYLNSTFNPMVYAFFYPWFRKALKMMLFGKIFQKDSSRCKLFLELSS
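Test system: hTAAR1-expressing CHO RD-HGA16 cells, Gα16-coupled; Probe or stimulus: EC80 β-phenethylamine stimulus; Compound dosing: single nominal final test compound concentration of 3 µM; Timing: 140 s kinetic read after compound, 140 s after agonist; Signal: Fluo-8 calcium-sensitive fluorescence; Measure: % inhibition of agonist calcium response; Controls: DMSO and EC80 PEA controls.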
M4 ag: agonists of human muscarinic M4 receptor (CHRM4) | AID 624127 | 360,000 tested, 0.14% active | CHO-K1 hM4/Gqi5, Fluo-8 calcium fluorescence; vehicle 0%, full acetylcholine response 100% | activation, % at 3 µM | P08173;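 active = activation above the run mean over all test wells plus 3 SD, cut at about 32% in these data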;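 note: peak over basal fluorescence ratio per well then scaled between controls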
M4 antag: CHRM4 antagonism in calcium assay. inhibition, % at 3 µM. CHO-hM4 cells, ACh EC80, Fluo-8 calcium fluorescence. AID 624125. 360,000 tested, 0.73% active;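 active = inhibition above its plate's cutoff, the mean inhibition of sample wells plus 3 SD, cut at about 27% in these data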
TAAR1 agonist: agonists of human TAAR1; Q96RJ0; CHO RD-HGA16 TAAR1, Fluo-8 calcium fluorescence; vehicle wells 0%, saturating PEA agonist 100%; activation, % at 3 µM; 360,000 tested, 0.99% active; AID 624467;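 active = activation above the mean activation of all test compounds in the run plus 3 SD, cut at about 38% in these data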
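Test system: RD-HGA16 (CHO) cells co-expressing Gα16 and hTAAR1 | Doses: Single dose, 3 µM | Schedule: 17-24 h seeding, 75 min 37 °C dye, 30 min RT | Evaluation: % activation from peak over basal fluorescence ratio, DMSO-to-PEA scaled | Technique: Kinetic Fluo-8 calcium fluorescence | Benchmarks: Low control DMSO, high control PEA (EC100)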
nonsel antag count: counter-screen for TAAR1 antagonists: nonselective antagonists; counterscreen cell line, calcium fluorescence, antagonist mode; AID 651780; inhibition, % at 3 µM; shares compounds with TAAR1 antagonist; 2,400 tested, 77% active; in the data active = inhibition above about 22%;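 note: CHO-Ga16 host cells stimulated with ATP at an EC80 level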
TAAR1 ant conf: human TAAR1 antagonism, confirmed; shares compounds with TAAR1 antagonist; TAAR1-expressing cells, fluorescence antagonist read-out; inhibition, % at 3 µM; 2,400 tested, 40% active; AID 651785; in the data active = inhibition above about 49%;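 note: CHO-Ga16 host cells challenged with agonist PEA near its EC80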
Ga16 ag counter: nonselective Ga16 agonist in TAAR1 antagonist counter-screen | shares compounds with TAAR1 antagonist | Ga16-expressing cells, calcium fluorescence, agonist counterscreen | activation, % at 3 µM | 2,400 tested, 18% active | AID 651953; in the data active = activation above about 12%
TAAR1 ag count: TAAR1 agonism, antagonist counter-screen; hTAAR1 cell line, fluorescence activation, agonist mode; 2,400 tested, 2% active; activation, % at 3 µM; shares compounds with TAAR1 antagonist; AID 651955; in the data active = activation above about 37%;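 note: CHO cells stably expressing TAAR1 with calcium dye readout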
A number is an active result. Rows were chosen to be rich in hits. Some 3% of all compounds tested hit in one or more screens of this group.

For C[C@@H]1CN([C@@H](C)CO)C(=O)CCCn2cc(nn2)CO[C@H]1CN(C)S(C)(=O)=O the results were TAAR1 antagonist inactive and TAAR1 agonist inactive.
CCn1c2ccccc2c2cc(NC(=O)c3ccc(=O)oc3)ccc21 was read as CHRM4 PAM inactive, TAAR1 antagonist inactive, M4 ag inactive, M4 antag inactive and TAAR1 agonist inactive.
`COc1cc(-c2cc(NC=O)c3ncc(-c4ccc(C(C)=O)cc4)n3c2)cc(OC)c1OC` gave CHRM4 PAM inactive, TAAR1 antagonist 53, M4 ag inactive, M4 antag inactive, TAAR1 agonist inactive, nonsel antag count 23, TAAR1 ant conf inactive, Ga16 ag counter inactive and TAAR1 ag count inactive.
COc1ccc(/C=C2\SC(=S)N(NS(=O)(=O)c3ccc(C)cc3)C2=O)c(OC)c1 was read as CHRM4 PAM inactive, TAAR1 antagonist 68, M4 ag inactive, M4 antag inactive, TAAR1 agonist inactive, nonsel antag count inactive, TAAR1 ant conf inactive, Ga16 ag counter inactive and TAAR1 ag count inactive.
For CCc1ccc(NC(=O)C2CCCN(S(=O)(=O)c3ccc4c(c3)CC(C)N4C(C)=O)C2)cc1 (stereo unspecified) the results were CHRM4 PAM inactive, TAAR1 antagonist inactive, M4 ag inactive, M4 antag inactive and TAAR1 agonist inactive.
Screening CCOC(=O)N(C)C[C@@H]1OCc2cn(nn2)CCCC(=O)N([C@H](C)CO)C[C@H]1C returned TAAR1 antagonist inactive and TAAR1 agonist inactive.
O=C1c2ccccc2C(Nc2ccc3c(c2)OCCO3)N1c1ccc(Cl)cn1 (stereo unspecified) was read as CHRM4 PAM inactive, TAAR1 antagonist 50.5, M4 ag inactive, M4 antag inactive, TAAR1 agonist inactive, nonsel antag count 23.4, TAAR1 ant conf inactive, Ga16 ag counter inactive and TAAR1 ag count inactive.
CCCCN(C(=O)COc1ccc(F)cc1)c1c(N)n(CC(C)C)c(=O)[nH]c1=O was read as CHRM4 PAM inactive, TAAR1 antagonist inactive, M4 ag inactive, M4 antag inactive and TAAR1 agonist inactive.
Screening Cc1noc(C)c1S(=O)(=O)N(C)C[C@H]1OCc2cnnn2CCCC(=O)N([C@H](C)CO)C[C@H]1C returned CHRM4 PAM inactive, TAAR1 antagonist inactive, M4 ag inactive, M4 antag inactive and TAAR1 agonist inactive.
`C[C@H](CO)N1C[C@H](C)[C@@H](CN(C)Cc2ccccc2)Oc2c(NC(=O)Cc3ccccc3)cccc2C1=O` gave CHRM4 PAM inactive, TAAR1 antagonist 68.1, M4 ag inactive, M4 antag inactive, TAAR1 agonist inactive, nonsel antag count 25.8, TAAR1 ant conf inactive, Ga16 ag counter inactive and TAAR1 ag count inactive.
For COc1nc(N)c(C#N)c(-c2ccc(N(C)CCC#N)cc2)c1C#N the results were CHRM4 PAM inactive, TAAR1 antagonist 80.6, M4 ag inactive, M4 antag inactive, TAAR1 agonist inactive, nonsel antag count 29.2, TAAR1 ant conf 52.3, Ga16 ag counter 17.3 and TAAR1 ag count inactive.
`CC(C)N1C(=O)S/C(=C/c2ccc3c(c2)n(C)c(=O)n3C)C1=O` gave CHRM4 PAM inactive, TAAR1 antagonist inactive, M4 ag inactive, M4 antag inactive and TAAR1 agonist inactive.
Screening COc1ccc2cc(-c3[nH]ncc3CN3CCCN(c4ccccc4)CC3)ccc2c1 returned CHRM4 PAM inactive, TAAR1 antagonist 106, M4 ag inactive, M4 antag inactive, TAAR1 agonist inactive, nonsel antag count inactive, TAAR1 ant conf inactive, Ga16 ag counter 22 and TAAR1 ag count 56.
COc1cc(/C=N/NC(=O)c2cc(-c3ccccc3)sc2N)cc(OC)c1OC was read as TAAR1 antagonist 73, TAAR1 agonist inactive, nonsel antag count 32, TAAR1 ant conf 50, Ga16 ag counter 13 and TAAR1 ag count inactive.
For COc1ccc(/C=N\NC(=O)c2ccc(-c3ccccc3)cc2)cc1COC(C)=O the results were CHRM4 PAM inactive, TAAR1 antagonist 52, M4 ag inactive, M4 antag inactive, TAAR1 agonist inactive, nonsel antag count 26, TAAR1 ant conf inactive, Ga16 ag counter inactive and TAAR1 ag count inactive.
`COc1cc(-c2c(C(=O)c3ccccc3)[nH]c(N)c2C(=O)NCCc2c[nH]c3ccccc23)ccc1F` gave TAAR1 antagonist inactive and TAAR1 agonist inactive.
Screening COc1ccnc(Oc2ccc(F)cc2)c1C(=O)N/C=N/OCc1ccc(F)cc1Cl returned CHRM4 PAM inactive, TAAR1 antagonist 76, M4 ag inactive, M4 antag inactive, TAAR1 agonist inactive, nonsel antag count 41, TAAR1 ant conf 61, Ga16 ag counter 14 and TAAR1 ag count inactive.
O=C(NCCc1c[nH]c2ccccc12)c1cnc2n(c1=O)CCS2 was read as CHRM4 PAM inactive, TAAR1 antagonist inactive, M4 ag inactive, M4 antag inactive and TAAR1 agonist inactive.
`C=C(C)COc1ccc(-c2n[nH]c(C)c2-c2ccc(OC)cc2)c(O)c1` gave CHRM4 PAM inactive, TAAR1 antagonist 61.5, M4 ag inactive, M4 antag inactive, TAAR1 agonist inactive, nonsel antag count inactive, TAAR1 ant conf inactive, Ga16 ag counter inactive and TAAR1 ag count inactive.
`C[C@H](NC(=O)c1nc[nH]c1C(=O)NCC(=O)OCc1ccccc1)C(=O)OCc1ccccc1` gave CHRM4 PAM inactive, TAAR1 antagonist 71, M4 ag inactive, M4 antag inactive, TAAR1 agonist inactive, nonsel antag count 36, TAAR1 ant conf 62, Ga16 ag counter inactive and TAAR1 ag count inactive.
`COC(=O)c1ccc(C)c(NC(=O)CSc2nnc3ccccn23)c1` gave CHRM4 PAM inactive, TAAR1 antagonist 87.5, M4 ag inactive, M4 antag inactive, TAAR1 agonist inactive, nonsel antag count inactive, TAAR1 ant conf inactive, Ga16 ag counter inactive and TAAR1 ag count inactive.
`Cc1cc2c(c(C)c1Cl)C(c1ccc3c(c1)OCO3)CC(=O)O2` (stereo unspecified) gave CHRM4 PAM inactive, TAAR1 antagonist inactive, M4 ag inactive, M4 antag inactive and TAAR1 agonist inactive.
